The structures appear in SMILES notation.

Results on one compound are retold here after ChEMBL document CHEMBL1154414, “In vitro and in vivo activities of T-705 against arenavirus and bunyavirus infections” (Antimicrob Agents Chemother, 2007).

The test system of assay [1] is Punta Toro virus. Nature of the assay: Antiviral activity against 500 PFU Punta Toro virus Adames infected C57BL/6 mouse assessed as mean viral titer per 0.1 g of liver at 25 mg/kg, po administered 4 hrs before viral challenge measured on day 4 of viral infection. The assay is classed as functional. An outline of the steps: (§1)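 Mice were infected subcutaneously with PTV and dosed by oral gavage twice daily; 5 per group (10 placebo) were killed on day 3 or 4. Liver homogenate or serum was serially diluted onto triplicate LLC-MK2 monolayers, and CPE was read 6–8 days later. 50% endpoints gave log10 CCID50 per 0.1 g liver or 0.1 ml serum. Detection range was 2.8–9.5; undetectable samples were assigned <2.8.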

Assay [2] concerns Pichinde virus. Nature of the assay: Antiviral activity against Pichinde virus An 4763 infected Syrian golden hamster assessed as mean day of death at 60 mg/kg, po twice daily for 7 days administered 4 hrs before viral-challenge. The assay is classed as functional.
Assay [3] concerns Punta Toro virus. Put plainly: Antiviral activity against 500 PFU Punta Toro virus Adames infected C57BL/6 mouse assessed as animals with detectable virus level in liver at 10 mg/kg, po twice daily administered 4 hrs before viral challenge measured on day 3 of viral infection. The assay is classed as functional. An outline of the steps: (§2)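 T-705 was suspended in 0.4% carboxymethylcellulose and given by oral gavage twice daily. Mice were infected subcutaneously with PTV. Five mice per group (10 placebo) were sacrificed on day 3 or 4. Liver homogenate or serum was serially diluted onto triplicate LLC-MK2 monolayers, and CPE was read at 6–8 days. The detection limit was 2.8 log10 CCID50 per 0.1 g liver or 0.1 ml serum.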

Assay [4] concerns Punta Toro virus. Put plainly: Antiviral activity against 500 PFU Punta Toro virus Adames infected C57BL/6 mouse assessed as animals with detectable virus level in liver at 100 mg/kg, po twice daily administered 4 hrs before viral challenge measured on day 4 of viral infection. The assay is classed as functional. The procedure, abridged:
as §2

Assay [5] relates to Punta Toro virus. Put plainly: Antiviral activity against 500 PFU Punta Toro virus Adames infected C57BL/6 mouse assessed as mean serum ALT levels at 30 mg/kg, po twice daily administered 4 hrs before viral challenge measured on day 3 of viral infection. The class given is functional. An outline of the steps:
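C57BL/6 mice received subcutaneous PTV, then oral gavage twice daily for 5–7 days. T-705 was given in 0.4% CMC and ribavirin in saline. Five mice per group (10 placebo) were killed on day 3 or 4, and serum was collected. ALT activity was measured by kinetic assay. Three sham-infected mice set baselines.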

Assay [6] relates to Respiratory syncytial virus. Nature of the assay: Antiviral activity against Respiratory syncytial virus. The class given is functional, organism-based. The conditions noted are these: human respiratory syncytial virus.
Assay [7] has as its system Punta Toro virus. Put plainly: Antiviral activity against 500 PFU Punta Toro virus Adames infected C57BL/6 mouse assessed as animals with detectable virus level in liver at 75 mg/kg, po twice daily administered 4 hrs before viral challenge measured on day 4 of viral infection. The class given is functional. The procedure, abridged: as §2
Assay [8] has as its system Pichinde virus. Put plainly: Antiviral activity against Pichinde virus An 4763 infected Syrian golden hamster assessed as survival at 60 mg/kg, po twice daily for 7 days administered 4 hrs before viral-challenge. The class given is functional.
In assay [9] the test system is Punta Toro virus. Nature of the assay: Antiviral activity against Punta Toro virus Adames infected Syrian golden hamster assessed as mean serum ALT levels at 15 mg/kg, po twice daily administered 4 hrs before viral challenge measured on day 4 of viral infection. The assay is classed as functional.
In assay [10] the test system is Punta Toro virus. Nature of the assay: Antiviral activity against 500 PFU Punta Toro virus Adames infected C57BL/6 mouse assessed as mean day of death at 100 mg/kg, po twice daily for 5 days administered 4 hrs before viral challenge. The assay is classed as functional. The procedure, abridged: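 Groups of 15 mice (25–30 placebo) were inoculated subcutaneously with PTV. Drug in 0.4% carboxymethylcellulose was given by oral gavage twice daily.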

The subject of assay [11] is Punta Toro virus. Put plainly: Antiviral activity against Punta Toro virus Adames infected Syrian golden hamster assessed as survival at 15 mg/kg, po twice daily for 6 days administered 4 hrs before viral challenge. The assay is classed as functional.
Assay [12] has as its system Punta Toro virus. Put plainly: Antiviral activity against 500 PFU Punta Toro virus Adames infected C57BL/6 mouse assessed as mean viral titer per 0.1 mL of serum at 30 mg/kg, po twice daily administered 4 hrs before viral challenge measured on day 3 of viral infection. The class given is functional. The procedure, abridged: as §1
The test system of assay [13] is Punta Toro virus. Nature of the assay: Antiviral activity against 500 PFU Punta Toro virus Adames infected C57BL/6 mouse assessed as mean viral titer per 0.1 g of liver at 50 mg/kg, po administered 4 hrs before viral challenge measured on day 4 of viral infection. The assay is classed as functional. An outline of the steps: as §1
The test system of assay [14] is Punta Toro virus. Nature of the assay: Antiviral activity against 500 PFU Punta Toro virus Adames infected C57BL/6 mouse assessed as mean viral titer per 0.1 mL of serum at 75 mg/kg, po twice daily administered 4 hrs before viral challenge measured on day 4 of viral infection. The assay is classed as functional. An outline of the steps: as §1
Assay [15] relates to Punta Toro virus. Put plainly: Antiviral activity against 500 PFU Punta Toro virus Adames infected C57BL/6 mouse assessed as animals with detectable virus level in liver at 25 mg/kg, po twice daily administered 4 hrs before viral challenge measured on day 4 of viral infection. The class given is functional. An outline of the steps:
as §2

Assay [16] relates to Pichinde virus. Put plainly: Antiviral activity against Pichinde virus An 4763 infected Syrian golden hamster assessed as […] survival administered po twice daily for 7 days administered 4 hrs before viral-challenge. The class given is functional, organism-based.
Assay [17] deals with Influenza A virus. Nature of the assay: Antiviral activity against influenza A virus. The assay is classed as functional, organism-based.
Assay [18] has as its system Pichinde virus. Nature of the assay: Antiviral activity against Pichinde virus An 4763 infected Syrian golden hamster assessed as animals with detectable virus level in liver at 60 mg/kg, po twice daily for 7 days administered 4 hrs before viral-challenge measured on day 7 of viral infection. The assay is classed as functional.
For assay [19], the system named is Punta Toro virus. Nature of the assay: Antiviral activity against 500 PFU Punta Toro virus Adames infected C57BL/6 mouse assessed as animals with detectable virus level in liver at 5 mg/kg, po twice daily administered 4 hrs before viral challenge measured on day 3 of viral infection. The class given is functional. The procedure, abridged: as §2

For the compound `NC(=O)c1nc(F)cnc1O` [FAVIPIRAVIR], the log10CCID50 in assay [1] is on record as less than 2.8; in assay [12], less than 5.2; in assay [13], less than 2.8; in [14], less than 3.3. Further, the Activity in [2] amounted to 22 days; in [3], 0%; in assay [4], 0%; in [5] it was 9 IU/L; in assay [7] it was 0%; in [8], 90%. The Activity in [9] was 204 IU/L; in assay [10], greater than 21 days; in assay [15], 0%; in assay [16], “Dose-dependent effect”; in [18], 0%; in assay [19], 0%. Moreover, the EC50 worked out at 261 µM in assay [6] and 0.083 µM in [17]. Also, the survival at 15 mg/kg in assay [11] stood at 50%.

As a reminder, the EC50 is the concentration needed to bring the measured effect to its halfway point. A high value points to lower potency in that assay.
